Measurements of several laboratories.
Organism: Leishmania donovani
Observed: parasite growth

SMILES	technique	cell line	time	notes	IC50
N=C(N)c1ccc(OCCCCCOc2ccc(C(=N)N)cc2)cc1	resazurin	–	72 h	promastigote	1.65 mg/L
COc1cc(NC(C)CCCNCCNCCNCCCC(C)Nc2cc(OC)cc3cccnc23)c2ncccc2c1.Cl.Cl (centres unmarked)	resazurin	–	–	promastigote	2.99 mg/L
c1ccc(CN2CCN(c3nc(-c4ccccn4)nc4ccccc34)CC2)cc1	–	THP-1	–	intracellular, amastigote	4.2 µM
CCC/C=C/c1cc2c(C=O)c(O)c(CC=C(C)C)cc2o1	resazurin	–	48 h	promastigote	6.2 mg/L
CCCCCCCCCCCCCCCCOP(=O)([O-])OCC[N+](C)(C)C	–	–	–	promastigote	4.23 µM
C[C@@H]1[C@H](O)[C@@H](C)/C=C/C=C/C=C/C=C/C=C/C=C/C=C/[C@H](O[C@@H]2O[C@H](C)[C@@H](O)[C@H](N)[C@@H]2O)C[C@@H]2O[C@](O)(C[C@@H](O)C[C@@H](O)[C@H](O)CC[C@@H](O)C[C@@H](O)CC(=O)O[C@H]1C)C[C@H](O)[C@H]2C(=O)O	–	THP-1	5 days	intracellular, amastigote	0.4 µM
CCCCCCCCCCCCCCCCOP(=O)([O-])OCC[N+](C)(C)C	–	–	–	intracellular, amastigote	1.83 µM
COc1cc(NC(C)CCCN)c2ncccc2c1 (centres unmarked)	resazurin	–	–	promastigote	19.9 mg/L
N=C(N)c1ccc(OCCCCCOc2ccc(C(=N)N)cc2)cc1	–	–	–	promastigote	0.651 µM
O=[N+]([O-])c1c(CS(=O)(=O)c2ccccc2)nc2c(Br)cc(Br)cn12	MTT	–	72 h	promastigote	1.8 µM
C[C@@H]1[C@H](O)[C@@H](C)/C=C/C=C/C=C/C=C/C=C/C=C/C=C/[C@H](O[C@@H]2O[C@H](C)[C@@H](O)[C@H](N)[C@@H]2O)C[C@@H]2O[C@](O)(C[C@@H](O)C[C@@H](O)[C@H](O)CC[C@@H](O)C[C@@H](O)CC(=O)O[C@H]1C)C[C@H](O)[C@H]2C(=O)O	resazurin	–	–	promastigote	0.19 mg/L
c1ccc(CNc2nc(-c3ccccn3)nc3ccccc23)cc1	–	THP-1	–	intracellular, amastigote	2.17 µM
C[C@@H]1[C@H](O)[C@@H](C)/C=C/C=C/C=C/C=C/C=C/C=C/C=C/[C@H](O[C@@H]2O[C@H](C)[C@@H](O)[C@H](N)[C@@H]2O)C[C@@H]2O[C@](O)(C[C@@H](O)C[C@@H](O)[C@H](O)CC[C@@H](O)C[C@@H](O)CC(=O)O[C@H]1C)C[C@H](O)[C@H]2C(=O)O	resazurin	–	72 h	promastigote	0.57 mg/L
c1ccc(-c2nc(N3CCCC3)c3ccccc3n2)nc1	imaging	THP-1	–	intracellular, amastigote	1.3 µM
N=C(N)c1ccc(OCCCCCOc2ccc(C(=N)N)cc2)cc1	resazurin	–	48 h	promastigote	1 mg/L
Fc1cccc(Nc2nc(-c3ccccn3)nc3ccccc23)c1	–	THP-1	–	intracellular, amastigote	1.4 µM
Cc1cc(NC(=O)Nc2ccc3c(c2)OC(F)(F)O3)cc(C(F)(F)F)n1	–	–	–	intracellular, amastigote	0.86 µM
